# Measurements published in ChEMBL document CHEMBL1145781, “Synthesis and structure-activity relationships of 5-amino-6-fluoro-1-[(1R,2S)-2-fluorocyclopropan-1-yl]-8-methylquinolonecarboxylic acid antibacterials having fluorinated 7-[(3R)-3-(1-aminocyclopropan-1-yl)pyrrolidin-1-yl] substituents” (J Med Chem, 2003).
# Assays:
# Staphylococcus aureus [1] = assay: Antibacterial activity was determined against clinically isolated Levofloxacin-methicillin resistant Staphylococcus aureus (LVFX-r MRSA) strains (74 strains); Range= 0.5-128 ug/mL; format: functional
# Procedure, shortened: (§1)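 Twofold broth microdilution in Mueller–Hinton broth, inoculum about 10^5 CFU per well. Plates incubated 18 h at 37 °C. MIC taken as the lowest concentration preventing visible growth. Organisms were clinical resistant Gram-positive isolates.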
# Streptococcus pneumoniae [2] = assay: Antibacterial activity was determined against Streptococcus pneumoniae J-24 strain after incubation at 37 degrees C for 18 h; format: functional
# Escherichia coli = assay: Antibacterial activity was determined against Escherichia coli NIHJ strain after incubation at 37 degrees C for 18 h; format: functional
# Enterococcus faecalis = assay: Antibacterial activity was determined against Enterococcus faecalis ATCC 19433 strain after incubation at 37 degrees C for 18 h; format: functional; conditions: ATCC 19433, 18 h
# [3] = Mortality was determined after 150 mg/kg dose administered intravenously to 5-week old male mice at a speed of 0.2 mL/min counted on day 7 for total 2 mice; format: ADME, organism-based; set-up: dose 150 mg/kg, route intravenous; conditions: mouse, in vivo, iv
# Procedure, shortened: (§2)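 Male Slc:ddY mice, 5 weeks old. Compound dissolved in 0.1 N NaOH in saline at varied concentrations and given as a single IV injection at 0.2 mL/min, total volume 10 mL/kg body weight. Deaths counted on day 7 and reported as dead/tested.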
# [4] = tested on: Staphylococcus epidermidis; assay: Antibacterial activity was determined against Staphylococcus epidermis 56500 strain after incubation at 37 degrees C for 18 h; format: functional
# Pseudomonas aeruginosa = assay: Antibacterial activity was determined against Pseudomonas aeruginosa PAO1 strain after incubation at 37 degrees C for 18 h; format: functional
# Streptococcus pyogenes = assay: Antibacterial activity was determined against Streptococcus pyogenes G-36 strain after incubation at 37 degrees C for 18 h; format: functional
# [5] = Toxicity was determined as presence of micronucleated reticulocytes (MNRET) in blood at 24 and 48 hr after 100 mg/kg dose administered intravenously to 5-week old male mice; negative.; format: organism-based; set-up: dose 100 mg/kg, route intravenous; conditions: mouse, in vivo, iv
# [6] = Mortality was determined after 100 mg/kg dose administered intravenously to 5-week old male mice at a speed of 0.2 mL/min counted on day 7 for total 5 mice; format: ADME, organism-based; set-up: dose 100 mg/kg, route intravenous; conditions: mouse, in vivo, iv; procedure, shortened: as §2
# Staphylococcus aureus [7] = assay: Antibacterial activity was determined against Staphylococcus aureus FDA 209-P strain after incubation at 37 degrees C for 18 h; format: functional
# Streptococcus mitis = assay: Antibacterial activity was determined against Streptococcus mitis IID685 strain after incubation at 37 degrees C for 18 h; format: functional
# Klebsiella pneumoniae = assay: Antibacterial activity was determined against Klebsiella pneumoniae type II strain after incubation at 37 degrees C for 18 h; format: functional
# Rattus norvegicus = assay: Ratio of total concentration in serum to that of serum after 6 hr of intravenous administration to rats (n=4) at dose of 20 mg/kg; format: ADME, organism-based; set-up: dose 20 mg/kg, route intravenous; conditions: in vivo
# [8] = Half life in lung was determined after intravenous administration to rats (n=4) at dose of 20 mg/kg; format: ADME, organism-based; set-up: dose 20 mg/kg, route intravenous; conditions: rat
# [9] = Ratio of total concentration in kidney to that of serum after 6 hr of intravenous administration to rats (n=4) at dose of 20 mg/kg; format: ADME, organism-based; set-up: dose 20 mg/kg, route intravenous; conditions: rat
# [10] = Kidney concentration was determined after 5 min. of intravenous administration to rats (n=4) at dose of 20 mg/kg; format: ADME, organism-based; set-up: dose 20 mg/kg, route intravenous; conditions: rat
# [11] = Ratio of total concentration in liver to that of serum after 6 hr of intravenous administration to rats (n=4) at dose of 20 mg/kg; format: ADME, organism-based; set-up: dose 20 mg/kg, route intravenous; conditions: rat
# Streptococcus pneumoniae [12] = assay: Antibacterial activity was determined against clinically isolated penicillin resistant Streptococcus pneumoniae (PRSP) strains (50 strains); format: functional
# [13] = Lung concentration was determined after 5 min. of intravenous administration to rats (n=4) at dose of 20 mg/kg; format: ADME, organism-based; set-up: dose 20 mg/kg, route intravenous; conditions: rat
# [14] = Liver concentration was determined after 5 min. of intravenous administration to rats (n=4) at dose of 20 mg/kg; format: ADME, organism-based; set-up: dose 20 mg/kg, route intravenous; conditions: rat
# [15] = Total concentration in kidney was determined after 6 hr of intravenous administration to rats (n=4) at dose of 20 mg/kg; format: ADME, organism-based; set-up: time < 6 hr, dose 20 mg/kg, route intravenous; conditions: rat
# [16] = Total concentration in lung was determined after 6 hr of intravenous administration to rats (n=4) at dose of 20 mg/kg; format: ADME, organism-based; set-up: time < 6 hr, dose 20 mg/kg, route intravenous; conditions: rat
# [17] = Solubility was determined in water; format: physicochemical
# [18] = Total concentration in liver was determined after 6 hr of intravenous administration to rats (n=4) at dose of 20 mg/kg; format: ADME, organism-based; set-up: time < 6 hr, dose 20 mg/kg, route intravenous; conditions: rat
# [19] = Half life in kidney was determined after intravenous administration to rats (n=4) at dose of 20 mg/kg; format: ADME, organism-based; set-up: dose 20 mg/kg, route intravenous; conditions: rat
# Enterococcus sp. [20] = assay: Antibacterial activity was determined against clinically isolated vancomycin-B resistant enterococci (VRE) strains (10 strains); format: functional
# Staphylococcus aureus [21] = assay: Antibacterial activity was determined against clinically isolated Levofloxacin-methicillin resistant Staphylococcus aureus (LVFX-r MRSA) strains (74 strains); format: functional
# [22] = Total concentration in serum was determined after 6 hr of intravenous administration to rats (n=4) at dose of 20 mg/kg; format: ADME, organism-based; set-up: time < 6 hr, dose 20 mg/kg, route intravenous; conditions: rat
# [23] = Ratio of total concentration in lung to that of serum after 6 hr of intravenous administration to rats (n=4) at dose of 20 mg/kg; format: ADME, organism-based; set-up: dose 20 mg/kg, route intravenous; conditions: rat
# [24] = Mortality was determined after 150 mg/kg dose administered intravenously to 5-week old male mice at a speed of 0.2 mL/min counted on day 7 for total 5 mice; format: ADME, organism-based; set-up: dose 150 mg/kg, route intravenous; conditions: mouse, in vivo, iv; procedure, shortened: as §2
# [25] = Serum concentration was determined after 5 min. of intravenous administration to rats (n=4) at dose of 20 mg/kg; format: ADME, organism-based; set-up: dose 20 mg/kg, route intravenous; conditions: rat
# [26] = Half life in liver was determined after intravenous administration to rats (n=4) at dose of 20 mg/kg; format: ADME, organism-based; set-up: dose 20 mg/kg, route intravenous; conditions: rat
# Enterococcus sp. [27] = assay: Antibacterial activity was determined against clinically isolated vancomycin-A resistant enterococci (VRE) strains (33 strains); format: functional
# [28] = Half life in serum was determined after intravenous administration to rats (n=4) at dose of 20 mg/kg; format: ADME, organism-based; set-up: dose 20 mg/kg, route intravenous; conditions: rat
# [29] = Toxicity was determined as presence of micronucleated reticulocytes (MNRET) in blood at 24 and 48 h after 150 mg/kg dose administered intravenously to 5-week old male mice; negative.; format: organism-based; set-up: dose 150 mg/kg, route intravenous; conditions: mouse, in vivo, iv
# Enterococcus sp. [30] = assay: Antibacterial activity was determined against clinically isolated vancomycin-A resistant Enterococci (VRE) strains (33 strains); format: functional; procedure, shortened: as §1
# Enterococcus sp. [31] = assay: Antibacterial activity was determined against clinically isolated vancomycin-B resistant Enterococci (VRE) strains (10 strains); format: functional; procedure, shortened: as §1
# Streptococcus pneumoniae [32] = assay: Antibacterial activity was determined against clinically isolated penicillin resistant Streptococcus pneumoniae (PRSP) strains (50 strains); Range= 1-4; format: functional
smiles,measurement,setting,value
C[C@H]1COc2c(N3CCN(C)CC3)c(F)cc3c(=O)c(C(=O)O)cn1c23.C[C@H]1COc2c(N3CCN(C)CC3)c(F)cc3c(=O)c(C(=O)O)cn1c23.O [LEVOFLOXACIN],MIC,Staphylococcus aureus [1],128 µg/mL
Cc1c(N2C[C@H](C3(N)CC3)C(F)(F)C2)c(F)c(N)c2c(=O)c(C(=O)O)cn([C@@H]3C[C@@H]3F)c12,MIC,Streptococcus pneumoniae [2],≤ 0.003 µg/mL
same,MIC,Escherichia coli,≤ 0.003 µg/mL
same,MIC,Enterococcus faecalis,0.013 µg/mL
same,Dead,[3],2
same,MIC,[4],≤ 0.003 µg/mL
same,MIC,Pseudomonas aeruginosa,0.2 µg/mL
same,MIC,Streptococcus pyogenes,≤ 0.003 µg/mL
same,Toxicity,[5],Non-toxic
same,Dead,[6],1
same,MIC,Staphylococcus aureus [7],≤ 0.003 µg/mL
same,MIC,Streptococcus mitis,≤ 0.003 µg/mL
same,MIC,Klebsiella pneumoniae,0.013 µg/mL
Cc1c(N2C[C@@H](F)[C@@H](C3(N)CC3)C2)c(F)c(N)c2c(=O)c(C(=O)O)cn([C@@H]3C[C@@H]3F)c12 [DQ-113],Ratio,Rattus norvegicus,1
same,half-life,[8],0.9 h
same,Kp at 6 h,[9],3.7
same,concentration at 5 min,[10],33700 ng/mL
same,MIC,Streptococcus pneumoniae [2],≤ 0.003 µg/mL
same,Kp at 6 h,[11],3.9
same,MIC50,Streptococcus pneumoniae [12],≤ 0.008 µg/mL
same,MIC90,Streptococcus pneumoniae [12],0.015 µg/mL
same,MIC,Escherichia coli,≤ 0.003 µg/mL
same,MIC,Enterococcus faecalis,0.025 µg/mL
same,concentration at 5 min,[13],22000 ng/mL
same,concentration at 5 min,[14],46200 ng/mL
same,MIC,[4],≤ 0.003 µg/mL
same,AUC at 6 h,[15],34800 ng·h/mL
same,MIC,Pseudomonas aeruginosa,0.39 µg/mL
same,AUC at 6 h,[16],37900 ng·h/mL
same,MIC,Streptococcus pyogenes,≤ 0.003 µg/mL
same,solubility,[17],291 µg/mL
same,AUC at 6 h,[18],36000 ng·h/mL
same,half-life,[19],1.3 h
same,MIC50,Enterococcus sp. [20],0.25 µg/mL
same,MIC90,Enterococcus sp. [20],0.25 µg/mL
same,MIC50,Staphylococcus aureus [21],0.12 µg/mL
same,MIC90,Staphylococcus aureus [21],0.5 µg/mL
same,AUC at 6 h,[22],9300 ng·h/mL
same,Kp at 6 h,[23],4.1
same,Dead,[24],0
same,MIC,Staphylococcus aureus [7],≤ 0.003 µg/mL
same,concentration at 5 min,[25],11100 ng/mL
same,half-life,[26],1.3 h
same,MIC,Streptococcus mitis,≤ 0.003 µg/mL
same,MIC,Klebsiella pneumoniae,0.013 µg/mL
same,MIC50,Enterococcus sp. [27],0.25 µg/mL
same,MIC90,Enterococcus sp. [27],2 µg/mL
same,half-life,[28],1.1 h
same,Toxicity,[29],Non-toxic
CO/N=C1\CN(c2nc3c(cc2F)c(=O)c(C(=O)O)cn3C2CC2)CC1CN (stereo not drawn) [GEMIFLOXACIN],MIC50,Streptococcus pneumoniae [12],0.03 µg/mL
same,MIC90,Streptococcus pneumoniae [12],0.06 µg/mL
same,MIC50,Staphylococcus aureus [21],2 µg/mL
same,MIC90,Staphylococcus aureus [21],32 µg/mL
same,MIC50,Enterococcus sp. [30],4 µg/mL
same,MIC90,Enterococcus sp. [30],32 µg/mL
same,MIC50,Enterococcus sp. [31],1 µg/mL
same,MIC90,Enterococcus sp. [31],2 µg/mL
CC1(C)S[C@@H]2[C@H](NC(=O)Cc3ccccc3)C(=O)N2[C@H]1C(=O)O [PENICILLIN G],MIC,Streptococcus pneumoniae [32],4 µg/mL
